Experiment [1] has as its target T1, saFabI (Staphylococcus aureus, UniProt Q6GI75).
T1 sequence (Q6GI75 1-256): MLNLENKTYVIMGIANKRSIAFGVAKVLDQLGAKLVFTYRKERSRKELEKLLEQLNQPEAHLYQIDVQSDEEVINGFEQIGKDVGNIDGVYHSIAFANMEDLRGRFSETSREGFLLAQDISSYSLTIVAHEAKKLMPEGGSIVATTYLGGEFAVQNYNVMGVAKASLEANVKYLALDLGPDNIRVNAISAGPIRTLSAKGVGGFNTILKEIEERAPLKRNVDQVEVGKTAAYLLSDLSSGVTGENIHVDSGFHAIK
The experiment can be described thus: Forward progress curve kinetics of saFabI inhibition. Type of experiment: biochemical. Particulars: for tR: residence time tR = 1/k-1, k-1 from progress curves (b); for slow-binding inhibition of saFabI: curvature of progress curves; for potency estimated from few doses: read-out: Ki.

Experiment [2] concerns the target T1, saFabI. The experiment can be described thus: Jump dilution assay. The format is biochemical. Particulars: for recovery of enzyme activity after dilution: 1:200 dilution after overnight preincubation with NADP+; for k-1: footnote c: jump dilution curve fitted to Eq 1; for tR: residence time tR = 1/k-1, k-1 from jump dilution (c). The procedure, abridged:
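Enzyme expressed in E. coli BL21(DE3) and purified by Ni2+ affinity and size exclusion. 10 μM enzyme was preincubated overnight at room temperature with 15 μM inhibitor and 500 μM NADP+. NADPH oxidation was read at 340 nm, 20 °C, and fitted to the Morrison–Walsh integrated equation.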

For experiment [3], the target named is saFabI R40Q/K41N/S44L (Staphylococcus aureus, UniProt Q6GI75, K41N/R40Q/S44L). The experiment can be described thus: 32P-NAD+ dissociation kinetics. The format is binding. Particulars: for k-1: footnote d: 32P-NAD-based dissociation curve fitted to Eq 5; for tR: residence time tR = 1/k-1, k-1 from 32P-NAD dissociation (d).

For the compound `Oc1cc(Cl)ccc1Oc1ccccc1` [PT52], the tR in experiment [1] was 35.3 ^b min. In experiment [2], the “recovery of enzyme activity after dilution” value was “full recovery of enzyme activity”, the k-1 is recorded as 2.33 ± 0.03 ^c hr^-1 and the tR was 25.8 ^c min. For the same compound, in experiment [3], the k-1 is given as 2.13 ± 0.41 ^d hr^-1 and the tR was 28.2 ^d min.

Regarding `CCCCCc1ccc(Oc2ccccc2)c(O)c1` [PT03], in experiment [1], the tR is given as 300.0 ^b min. Moreover, in experiment [3], the k-1 was 0.32 ± 0.17 ^d hr^-1 and the tR is listed as 187.5 ^d min.

On to `N#Cc1ccccc1Oc1ccc(Br)cc1O` [PT443], for which the tR in experiment [1] was 210.9 ^b min.

For the compound `CCCc1ccc(Oc2ccccc2)c(O)c1` [PT02], the tR in experiment [1] is reported as 60.9 ^b min. Moreover, in experiment [3], the k-1 was 0.57 ± 0.09 ^d hr^-1 and the tR is 105.3 ^d min.

As to `CCCCCCc1ccc(Oc2ccccc2C)c(O)c1` [PT70], in experiment [1] (B-ring ortho position SAR, in words, PT70 data not shown), the “change of affinity by the 2′-substituent” value is “increased affinity”.

Take `N#Cc1ccccc1Oc1ccc(Cl)cc1O` [PT447]: in experiment [1], the tR was 136.4 ^b min. Besides, the “recovery of enzyme activity after dilution” value in experiment [2] is on record as “partially recovered”. In addition, in experiment [3], the k-1 is on record as 0.47 ± 0.08 ^d hr^-1 and the tR is given as 127.7 ^d min.

Take `O=[N+]([O-])c1ccc(Oc2ccccc2)c(O)c1` [PT104]: the “slow-binding inhibition of saFabI” value in experiment [1] (in words) is recorded as “clear slow-binding inhibition”. Also, in experiment [1], the potency estimated from few doses is 1.49 ± 0.27 nM and the tR is reported as 6.6 ^b min.

For the compound `Cc1ccc(Oc2ccccc2)c(O)c1` [PT53, 5-Methyl-2-phenoxyphenol], in experiment [1], the potency estimated from few doses was 0.38 ± 0.03 nM and the tR is 17.3 ^b min. Moreover, in experiment [2], the k-1 is reported as 4.53 ± 0.08 ^c hr^-1 and the tR is 13.2 ^c min.

For the compound `Oc1ccccc1Oc1ccccc1` [PT51], the “slow-binding inhibition of saFabI” value in experiment [1] (in words) is recorded as “slow-binding inhibition could not be observed”. Besides, the tR in experiment [1] is at most 1 min.

Consider `CCCCCCc1ccc(Oc2ccccc2)c(O)c1` [PT04, 5-hexyl-2-phenoxyphenol], for which, in experiment [3], the k-1 is 0.13 ± 0.04 ^d hr^-1 and the tR is recorded as 461.5 ^d min.

For the compound `CCc1ccc(Oc2ccccc2)c(O)c1` [PT01], the tR in experiment [1] was 63.8 ^b min. For the same compound, in experiment [3], the k-1 is listed as 0.72 ± 0.08 ^d hr^-1 and the tR was 83.3 ^d min.

The record behind these values is article PMC3774598 (Biochemistry, 2013).
